Experimental data as given in ChEMBL document CHEMBL4334464, “From Phenylthiazoles to Phenylpyrazoles: Broadening the Antibacterial Spectrum toward Carbapenem-Resistant Bacteria” (J Med Chem, 2019).
≈ marks a conversion by molar mass, not a printed value. Calls of active or inactive are those of the source. No cut-off for these calls is given here.

Assays:
Staphylococcus aureus [1] = experiment: Ratio of MBC to MIC for Methicillin-sensitive Staphylococcus aureus ATCC 6538 clinical isolates; format: functional
Pseudomonas aeruginosa [2] = experiment: Ratio of MBC to MIC for Pseudomonas aeruginosa ATCC 9027 clinical isolates; format: functional
[3] = target: T1, Ditrans,polycis-undecaprenyl-diphosphate synthase ((2E,6E)-farnesyl-diphosphate specific) (Escherichia coli (strain K12)) (UniProt P60472); experiment: Inhibition of Escherichia coli UPPS using FPP/IPP as substrate preincubated for 30 mins followed by substrates addition and measured after 30 mins by malachite green reagent based assay
T1 sequence (whole entry): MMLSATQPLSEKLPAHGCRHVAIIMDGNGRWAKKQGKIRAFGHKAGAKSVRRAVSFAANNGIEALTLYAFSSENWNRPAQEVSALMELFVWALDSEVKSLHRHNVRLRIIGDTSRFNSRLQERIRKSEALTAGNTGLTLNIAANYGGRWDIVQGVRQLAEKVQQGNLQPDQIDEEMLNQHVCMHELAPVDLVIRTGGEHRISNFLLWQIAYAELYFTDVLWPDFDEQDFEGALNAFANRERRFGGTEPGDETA

[4] = Antibacterial activity against Enterobacter cloacae subsp. cloacae ATCC BAA-1143 clinical isolates after 18 to 20 hrs in aerobic condition by CLSI-based broth microdilution assay; format: functional
Staphylococcus aureus [5] = experiment: Antibacterial activity against Methicillin-resistant Staphylococcus aureus NRS123-USA400 clinical isolates after 18 to 20 hrs in aerobic condition by CLSI protocol based broth microdilution assay; format: functional
Pseudomonas aeruginosa [6] = experiment: Antibacterial activity against carbapenem-resistant Pseudomonas aeruginosa ATCC 1744 clinical isolates after 18 to 20 hrs in aerobic condition by CLSI-based broth microdilution assay; format: functional
Klebsiella pneumoniae [7] = experiment: Antibacterial activity against Klebsiella pneumoniae BAA-1144 clinical isolates after 18 to 20 hrs in aerobic condition by CLSI-based broth microdilution assay; format: functional
Staphylococcus aureus [8] = experiment: Ratio of MBC to MIC for Methicillin-sensitive Staphylococcus aureus NRS107 clinical isolates; format: functional
Pseudomonas aeruginosa [9] = experiment: microbe, parasite or virus in culture; conditions: ATCC 25619
Acinetobacter baumannii [10] = experiment: Ratio of MBC to MIC for Acinetobacter baumannii ATCC 19606 clinical isolates; format: functional, ATCC 19606 = CIP 70.34 = JCM 6841
Klebsiella pneumoniae [11] = experiment: Antibacterial activity against Klebsiella pneumoniae BAA-1706 clinical isolates after 18 to 20 hrs in aerobic condition by CLSI-based broth microdilution assay; format: functional
Staphylococcus aureus [12] = experiment: Antibacterial activity against Methicillin-sensitive Staphylococcus aureus ATCC 6538 clinical isolates after 18 to 20 hrs in aerobic condition by CLSI protocol based broth microdilution assay; format: functional
[13] = Stability in human liver microsomes assessed as compound remaining incubated for 15 mins in absence of NADPH by LC/MS/MS analysis; format: ADME, Microsome; conditions: read-out: Stability
Acinetobacter baumannii [14] = experiment: Antibacterial activity against Acinetobacter baumannii NR 17785 clinical isolates after 18 to 20 hrs in aerobic condition by CLSI-based broth microdilution assay; format: functional
Escherichia coli [15] = experiment: Ratio of MBC to MIC for Escherichia coli ATCC 1411 clinical isolates; format: functional
Staphylococcus aureus [16] = experiment: Antibacterial activity against vancomycin-resistant Staphylococcus aureus isolate 10 after 18 to 20 hrs in aerobic condition by CLSI-based broth microdilution assay; format: functional
Pseudomonas aeruginosa [17] = experiment: Ratio of MBC to MIC for Pseudomonas aeruginosa ATCC 25619 clinical isolates; format: functional
Acinetobacter baumannii [18] = experiment: Antibacterial activity against carbapenem-resistant Acinetobacter baumannii ATCC BAA 1605 clinical isolates after 18 to 20 hrs in aerobic condition by CLSI-based broth microdilution assay; format: functional
[19] = Intrinsic clearance in human liver microsomes in absence of NADPH by LC/MS/MS analysis; format: ADME, Microsome; conditions: read-out: CLH
Acinetobacter baumannii [20] = experiment: Ratio of MBC to MIC for Acinetobacter baumannii ATCC BAA 1747 clinical isolates; format: functional
Acinetobacter baumannii [21] = experiment: Ratio of MBC to MIC for Acinetobacter baumannii ATCC BAA 1141 clinical isolates; format: functional
Staphylococcus aureus [22] = experiment: Antibacterial activity against methicillin-resistant Staphylococcus aureus NRS123-USA400 infected in mouse J774 cells assessed as reduction in intracellular bacterial cells at 2 times MIC incubated for 24 hrs followed by re-plating on TSA plate and measured after 18 to 22 hrs relative to control; format: functional; parameters: scale not given: the % may be the effect or the level left
Summary of the method: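 J774 murine macrophages were infected with MRSA USA400 and then treated at 2×MIC for 24 h, in triplicate. The read-out was percent reduction in intracellular colony-forming units versus untreated infected cells.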

Streptococcus pneumoniae = experiment: Ratio of MBC to MIC for […] Streptococcus pneumoniae ATCC 700677 clinical isolates; format: functional
Klebsiella pneumoniae [23] = experiment: Antibacterial activity against carbapenem-resistant Klebsiella pneumoniae ATCC BAA-2146 clinical isolates after 18 to 20 hrs in aerobic condition by CLSI-based broth microdilution assay; format: functional
Staphylococcus aureus [24] = experiment: Antibacterial activity against vancomycin-resistant Staphylococcus aureus isolate 12 after 18 to 20 hrs in aerobic condition by CLSI-based broth microdilution assay; format: functional
Staphylococcus aureus [25] = experiment: Antibacterial activity against Methicillin-resistant Staphylococcus aureus NRS385-USA500 clinical isolates after 18 to 20 hrs in aerobic condition by CLSI protocol based broth microdilution assay; format: functional
Acinetobacter baumannii [26] = experiment: Antibacterial activity against Acinetobacter baumannii ATCC 19606 clinical isolates after 18 to 20 hrs in aerobic condition by CLSI-based broth microdilution assay; format: functional; conditions: ATCC 19606 = CIP 70.34 = JCM 6841
Salmonella enteritidis [27] = experiment: Ratio of MBC to MIC for Salmonella enteritidis ATCC 13076 clinical isolates; format: functional, Salmonella enterica subsp. enterica serovar Enteritidis
Salmonella typhimurium = experiment: Antibacterial activity against Salmonella typhimurium ATCC 700720 after 18 to 20 hrs in aerobic condition by CLSI-based broth microdilution assay; format: functional, Salmonella enterica subsp. enterica serovar Typhimurium; conditions: Salmonella enterica
Acinetobacter baumannii [28] = experiment: Antibacterial activity against Acinetobacter baumannii NR 17786 clinical isolates after 18 to 20 hrs in aerobic condition by CLSI-based broth microdilution assay; format: functional
Escherichia coli [29] = experiment: Ratio of MBC to MIC for Escherichia coli ATCC 35150 clinical isolates; format: functional
Escherichia coli [30] = experiment: Ratio of MBC to MIC for Escherichia coli BW25113 clinical isolates; format: functional
[31] = Stability in human liver microsomes assessed as compound remaining incubated for 45 mins in presence of NADPH by LC/MS/MS analysis; format: ADME, Microsome; conditions: read-out: Stability
Summary of the method: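 Two independent runs (1st and 2nd) were done at each time point, and the mean percent remaining is reported. Incubations were run both with and without NADPH. Half-life and intrinsic clearance (Clint) were derived from the time-course data.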

Salmonella enteritidis [32] = experiment: Ratio of MBC to MIC for Salmonella enteritidis ATCC 14028 clinical isolates; format: functional, Salmonella enterica subsp. enterica serovar Enteritidis
Salmonella enterica = experiment: Ratio of MBC to MIC for Salmonella enterica NR-170 clinical isolates; format: functional
Clostridioides difficile = experiment: Antibacterial activity against Clostridium difficile ATCC BAA 1870 incubated for 48 hrs in anaerobic condition by CLSI-based broth microdilution assay; format: functional; conditions: ATCC BAA 1870, 48 h
Staphylococcus aureus [33] = experiment: Antibiofilm activity against methicillin-resistant Staphylococcus aureus NRS384-USA300 clinical isolates assessed as inhibition of biofilm formation at 0.5 times MIC incubated for 24 hrs by crystal violet staining based spectrophotometric method relative to control; format: functional

| Structure (SMILES) | Ratio (Staphylococcus aureus [1]) | Ratio (Pseudomonas aeruginosa [2]) | inhibition [3] | MIC [4] [µg/mL] | MIC (Staphylococcus aureus [5]) [µg/mL] | MIC (Pseudomonas aeruginosa [6]) [µg/mL] | MIC (Klebsiella pneumoniae [7]) [µg/mL] | Ratio (Staphylococcus aureus [8]) | MIC (Pseudomonas aeruginosa [9]) [µg/mL] | Ratio (Acinetobacter baumannii [10]) | MIC (Klebsiella pneumoniae [11]) [µg/mL] | MIC (Staphylococcus aureus [12]) [µg/mL] | remaining at 0.25 h [13] [%] | MIC (Acinetobacter baumannii [14]) [µg/mL] | Ratio (Escherichia coli [15]) | MIC (Staphylococcus aureus [16]) [µg/mL] | Ratio (Pseudomonas aeruginosa [17]) | MIC (Acinetobacter baumannii [18]) [µg/mL] | microsomal CLint [19] [µL/min/mg] | Ratio (Acinetobacter baumannii [20]) | also measured |
| --- | --- | --- | --- | --- | --- | --- | --- | --- | --- | --- | --- | --- | --- | --- | --- | --- | --- | --- | --- | --- | --- |
| C/C(=N\NC1=NCCN1)c1cnn(-c2ccc(C#CC3CCCC3)cc2)c1C | <=2 | >=1 | inactive | 32 (≈ 85.4 µM) | 4 (≈ 10.7 µM) | 32 (≈ 85.4 µM) | 64 (≈ 171 µM) | <=2 | 64 (≈ 171 µM) | >=1 | 32 (≈ 85.4 µM) | 1 (≈ 2.67 µM) | 98 | 8 (≈ 21.4 µM) | >=1 | 8 (≈ 21.4 µM) | >=1 | 16 (≈ 42.7 µM) | < 116 | >=1 | Ratio (Acinetobacter baumannii [21]): >=1; Activity (Staphylococcus aureus [22]): 98.4%; Ratio (Streptococcus pneumoniae): <3; MIC (Klebsiella pneumoniae [23]): 64 µg/mL (≈ 171 µM); MIC (Staphylococcus aureus [24]): 4 µg/mL (≈ 10.7 µM); MIC (Staphylococcus aureus [25]): 4 µg/mL (≈ 10.7 µM); MIC (Acinetobacter baumannii [26]): 16 µg/mL (≈ 42.7 µM); Ratio (Salmonella enteritidis [27]): >=1; MIC (Salmonella typhimurium): 64 µg/mL (≈ 171 µM); MIC (Acinetobacter baumannii [28]): 16 µg/mL (≈ 42.7 µM); Ratio (Escherichia coli [29]): >=1; Ratio (Escherichia coli [30]): >=1; remaining at 0.75 h [31]: 79%; Ratio (Salmonella enteritidis [32]): >=1; Ratio (Salmonella enterica): >=1; MIC (Clostridioides difficile): 4 µg/mL (≈ 10.7 µM) |
| C/C(=N\NC(=N)N)c1cnn(-c2ccc(C#CC3CCCC3)cc2)c1C | <=2 | >=1 | inactive | 8 (≈ 23 µM) | 2 (≈ 5.74 µM) | 16 (≈ 45.9 µM) | 8 (≈ 23 µM) | <=2 | 16 (≈ 45.9 µM) | >=1 | 4 (≈ 11.5 µM) | 0.5 (≈ 1.43 µM) | 99 | 4 (≈ 11.5 µM) | >=1 | 0.5 (≈ 1.43 µM) | >=1 | 8 (≈ 23 µM) | < 116 | >=1 | Ratio (Acinetobacter baumannii [21]): >=1; Activity (Staphylococcus aureus [22]): 90%; Ratio (Streptococcus pneumoniae): <3; MIC (Klebsiella pneumoniae [23]): 16 µg/mL (≈ 45.9 µM); MIC (Staphylococcus aureus [24]): 1 µg/mL (≈ 2.87 µM); MIC (Staphylococcus aureus [25]): 0.5 µg/mL (≈ 1.43 µM); MIC (Acinetobacter baumannii [26]): 4 µg/mL (≈ 11.5 µM); Ratio (Salmonella enteritidis [27]): >=1; MIC (Salmonella typhimurium): 8 µg/mL (≈ 23 µM); inhibition (INH) (Staphylococcus aureus [33]): 31%; MIC (Acinetobacter baumannii [28]): 8 µg/mL (≈ 23 µM); Ratio (Escherichia coli [29]): >=1; Ratio (Escherichia coli [30]): >=1; remaining at 0.75 h [31]: 81%; Ratio (Salmonella enteritidis [32]): >=1; Ratio (Salmonella enterica): >=1; MIC (Clostridioides difficile): 1 µg/mL (≈ 2.87 µM) |
